One data set concerns Trichomonas vaginalis. The data set is described as follows: Antitrichomonal activity against Trichomonas vaginalis after 48 hrs by trypan blue exclusion assay. The class given is functional. In outline:
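Trophozoites in TYM medium; stock solutions serially diluted in TYM to concentrations up to 0.1 mg/mL, DMSO/TYM as vehicle control. Parasites added, incubated anaerobically at 37 °C, viability checked by trypan blue exclusion under microscope (200×) from 3 to 48 h. MIC = lowest concentration with all cells dead at 48 h. Metronidazole reference; run three times.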

The test system of a further data set is Candida parapsilosis. Kind of data set: Antifungal activity against Candida parapsilosis after 48 hrs by broth microdilution technique. Particulars: Lodderomyces parapsilosis. The format is functional. An outline of the steps: (§1)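 Broth microdilution MIC per NCCLS guidelines in RPMI 1640 buffered with MOPS; starting inoculum of test culture 1–5 × 10³ CFU/mL.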

Data set [1] deals with Spermatozoa. Kind of data set: Sperimcidal activity against human spermatozoa assessed as sperm motility at 1 % drug solution%. The class given is functional. In outline: (§2)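 Drop of sperm–compound mixture placed on slide under cover glass, examined by phase contrast microscopy in five fields; percentage of motile spermatozoa scored visually within 30–40 s. N-9 as reference control; some compounds tested as D-(-)-tartrate salts.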

Data set [2] has as its system Trichophyton mentagrophytes. The data set is described as follows: Antifungal activity against Trichophyton mentagrophytes after 48 hrs by broth microdilution technique. The format is functional. In outline:
as §1
A general note: Broth dilution looks for growth in wells or tubes with falling amounts of substance.

Data set [3] has as its system Spermatozoa. Kind of data set: Sperimcidal activity against human spermatozoa assessed as sperm immobilization at 1 % drug solution%. The format is functional. In outline:
as §2

The test system of the next data set is Sporothrix schenckii. The data set is described as follows: Antifungal activity against Sporothrix schenckii after 48 hrs by broth microdilution technique. The format is functional. An outline of the steps: as §1
Another data set has as its system Candida albicans. Kind of data set: Antifungal activity against Candida albicans after 48 hrs by broth microdilution technique. The format is functional. An outline of the steps: as §1
Another data set relates to HeLa. Kind of data set: Cytotoxicity against human HeLa cells at 200 ug/ml after 24 hrs by MTT assay. The format is cell-based. In outline:
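HeLa cells seeded at 5.0 × 10⁴ per well in DMEM with 10% FCS, 24 h at 37 °C in 5% CO₂; medium replaced with fresh medium containing test dilutions, 10% DMSO vehicle in control wells. After a further 24 h, MTT added; formazan dissolved in DMSO, OD read at 540 nm. Mean ± SE of 3 estimations.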
Background: Tetrazolium assays rely on reduction of a dye to a coloured formazan, in cell work by metabolically active cells.

For the next data set, the system named is Cryptococcus neoformans. The data set is described as follows: Antifungal activity against Cryptococcus neoformans after 48 hrs by broth microdilution technique. The format is functional. In outline:
as §1

The subject of a further data set is Aspergillus fumigatus. The data set is described as follows: Antifungal activity against Aspergillus fumigatus after 48 hrs by broth microdilution technique. The class given is functional. An outline of the steps:
as §1

This note sets out measurements from ChEMBL document CHEMBL1153733, “Imidazole derivatives as possible microbicides with dual protection” (Eur J Med Chem, 2010).

In brackets after ≈: the same amount, converted by molar mass. A value given as a limit tells only on which side of the number the result lay.

Take `Cc1ncc([N+](=O)[O-])n1CCn1cnc2ccccc21`: the MIC – broadly, the lowest concentration found to suppress growth – is 4.61 µM (≈ 1.25 µg/mL) with Trichomonas vaginalis; over 50 µg/mL in the data set with Candida parapsilosis; over 50 µg/mL in [2]; 50 µg/mL (≈ 184 µM) in the data set with Sporothrix schenckii; over 50 µg/mL in the data set on Candida albicans; over 50 µg/mL against Cryptococcus neoformans. The MIC against Aspergillus fumigatus was over 50 µg/mL. Also, the Activity in the data set on Spermatozoa [1] is reported as 0%; in the data set on Spermatozoa [3] it was 100%; in the data set with HeLa, “Non-toxic”.
Regarding `Cc1ncc([N+](=O)[O-])n1CCOC(=O)CCN(C)CCC(Oc1ccc(C(F)(F)F)cc1)c1ccccc1` (stereo not given), the MIC with Trichomonas vaginalis was 11.7 µM (≈ 6.25 µg/mL); against Candida parapsilosis, over 50 µg/mL; in data set [2], 50 µg/mL (≈ 93.5 µM); in the data set on Sporothrix schenckii, over 50 µg/mL; with Candida albicans it was over 50 µg/mL; against Cryptococcus neoformans, over 50 µg/mL. This compound displayed a minimum inhibitory concentration (MIC) in the data set with Aspergillus fumigatus of over 50 µg/mL. Also, the results for the Activity in the data set with Spermatozoa [1], in the data set with Spermatozoa [3] and in the data set on HeLa were 0%, 100% and “Non-toxic”, respectively.
With `Cc1ncc([N+](=O)[O-])n1CCSC(=S)N1CCN(C)CC1`, the MIC in the data set with Trichomonas vaginalis was 7.6 µM (≈ 2.5 µg/mL); with Candida parapsilosis, over 50 µg/mL; in data set [2], 50 µg/mL (≈ 152 µM); with Sporothrix schenckii, 50 µg/mL (≈ 152 µM); against Candida albicans it was over 50 µg/mL; in the data set with Cryptococcus neoformans it was over 50 µg/mL. In the data set on Aspergillus fumigatus, this compound gave an MIC of over 50 µg/mL. For the same compound, the Activity in the data set with Spermatozoa [1] is listed as 0%; in the data set with Spermatozoa [3], 100%; with HeLa, “Non-toxic”.
Consider `Cc1ncc([N+](=O)[O-])n1CCSC(=S)N1CCCC1.O=C(O)C(O)C(O)C(=O)O`, for which the minimal inhibitory concentration (MIC) with Trichomonas vaginalis was 8.33 µM; in the data set with Candida parapsilosis, over 50 µg/mL; in data set [2], 50 µg/mL; against Sporothrix schenckii it was 25 µg/mL; in the data set with Candida albicans, 50 µg/mL; in the data set with Cryptococcus neoformans it was 50 µg/mL. In addition, the MIC against Aspergillus fumigatus is over 50 µg/mL. In addition, the figures for the Activity in the data set on Spermatozoa [1], in the data set on Spermatozoa [3] and in the data set on HeLa were 0%, 100% and “Non-toxic”, respectively.
On to `Cc1ncc([N+](=O)[O-])n1CCSC(=S)N(C)C.O=C(O)C(O)C(O)C(=O)O`, for which the MIC is 1.14 µM with Trichomonas vaginalis; over 50 µg/mL in the data set on Candida parapsilosis; 50 µg/mL in [2]; over 50 µg/mL with Sporothrix schenckii; over 50 µg/mL in the data set with Candida albicans; over 50 µg/mL in the data set with Cryptococcus neoformans. The same compound returned an MIC against Aspergillus fumigatus of over 50 µg/mL. The figures for the Activity in the data set with Spermatozoa [1], in the data set on Spermatozoa [3] and with HeLa were 0%, 100% and “Non-toxic”, respectively.
Take `COc1ccccc1N1CCN(C(=S)SCCn2c([N+](=O)[O-])cnc2C)CC1.O=C(O)C(O)C(O)C(=O)O`: the MIC is 5.94 µM in the data set with Trichomonas vaginalis; over 50 µg/mL against Candida parapsilosis; 25 µg/mL in data set [2]; 50 µg/mL against Sporothrix schenckii; over 50 µg/mL against Candida albicans; over 50 µg/mL against Cryptococcus neoformans. This compound showed an MIC against Aspergillus fumigatus of over 50 µg/mL. The results for the Activity in the data set with Spermatozoa [1], in the data set on Spermatozoa [3] and in the data set with HeLa were 0%, 100% and “Non-toxic”, respectively.
`Cc1ncc([N+](=O)[O-])n1CCSC(=S)N1CCN(c2ccccn2)CC1.O=C(O)C(O)C(O)C(=O)O`: the minimal inhibitory concentration (MIC) in the data set with Trichomonas vaginalis is 6.38 µM; in the data set on Candida parapsilosis it was over 50 µg/mL; in data set [2] it was 50 µg/mL; against Sporothrix schenckii it was 50 µg/mL; in the data set with Candida albicans, over 50 µg/mL; against Cryptococcus neoformans, over 50 µg/mL. For the same compound, in the data set on Aspergillus fumigatus, the MIC was over 50 µg/mL. In addition, the Activity with Spermatozoa [1] is given as 0%; in the data set on Spermatozoa [3] it was 100%; in the data set with HeLa, “Non-toxic”.
